Measurements as given in ChEMBL document CHEMBL1148671, “Synthesis and antibacterial activity of C12 des-methyl ketolides” (2006).
Values after ≈ are worked out from the molar mass of the structure shown.

How the values were obtained:
Type in all cases: functional
[1] = test system: Streptococcus pneumoniae; experiment: Antibacterial activity against Streptococcus pneumoniae 49619 by broth microdilution method
Method in brief: (§1)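 In vitro activity was read as the minimum inhibitory concentration (MIC) by broth microdilution and reported in μg/mL. The S. pneumoniae panel included erythromycin-resistant strains carrying mef or erm genes. Telithromycin and clarithromycin were run as comparators in every assay.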

[2] = test system: Streptococcus pneumoniae; experiment: Antibacterial activity against Streptococcus pneumoniae 280-962 by broth microdilution method; method in brief: as §1
[3] = test system: Enterococcus faecalis; experiment: Antibacterial activity against Enterococcus faecalis bc11148-2 by broth microdilution method; method in brief: as §1
[4] = test system: Staphylococcus epidermidis; experiment: Antibacterial activity against Staphylococcus epidermidis f50654 by broth microdilution method; method in brief: as §1
[5] = test system: Streptococcus pyogenes; experiment: Antibacterial activity against Streptococcus pyogenes 8668 by broth microdilution method; method in brief: as §1
[6] = test system: Streptococcus pneumoniae; experiment: Antibacterial activity against Streptococcus pneumoniae 297-749 by broth microdilution method; method in brief: as §1
[7] = test system: Staphylococcus epidermidis; experiment: Antibacterial activity against Staphylococcus epidermidis 14990 by broth microdilution method; method in brief: as §1
[8] = test system: Staphylococcus aureus; experiment: Antibacterial activity against Staphylococcus aureus 29213 by broth microdilution method; conditions: ATCC29213; method in brief: as §1
[9] = test system: Streptococcus pneumoniae; experiment: Antibacterial activity against erythromycin-resistant Streptococcus pneumoniae erm 6849 by broth microdilution method
[10] = test system: Streptococcus pneumoniae; experiment: Antibacterial activity against erythromycin-resistant Streptococcus pneumoniae mef 5654 by broth microdilution method
[11] = test system: Streptococcus pneumoniae; experiment: Antibacterial activity against erythromycin-resistant Streptococcus pneumoniae mef S 3427 by broth microdilution method
[12] = test system: Staphylococcus aureus; experiment: Antibacterial activity against Staphylococcus aureus 33591 by broth microdilution method; method in brief: as §1
[13] = test system: Enterococcus faecalis; experiment: Antibacterial activity against Enterococcus faecalis 29212 by broth microdilution method; method in brief: as §1
[14] = test system: Haemophilus influenzae; experiment: Antibacterial activity against Haemophilus influenzae 49247 by broth microdilution method; method in brief: as §1
[15] = test system: Haemophilus influenzae; experiment: Antibacterial activity against Haemophilus influenzae 2762 by broth microdilution method; method in brief: as §1

Structure (SMILES) | MIC [1] [µg/mL] | MIC [2] [µg/mL] | MIC [3] [µg/mL] | MIC [4] [µg/mL] | MIC [5] [µg/mL] | MIC [6] [µg/mL] | MIC [7] [µg/mL] | MIC [8] [µg/mL] | MIC [9] [µg/mL] | MIC [10] [µg/mL] | MIC [11] [µg/mL] | MIC [12] [µg/mL] | MIC [13] [µg/mL] | MIC [14] [µg/mL] | MIC [15] [µg/mL]
CC[C@H]1OC(=O)[C@H](C)C(=O)[C@H](C)[C@@H](O[C@@H]2O[C@H](C)C[C@H](N(C)C)[C@H]2O)[C@](C)(OC)C[C@@H](C)C(=O)[C@H](C)[C@@H]2[C@@H]1OC(=O)N2CCCCn1cnc2ncccc21 | ≤ 0.05 | ≤ 0.05 | > 50 | 0.4 (≈ 0.518 µM) | ≤ 0.05 | ≤ 0.05 | 0.4 (≈ 0.518 µM) | 0.4 (≈ 0.518 µM) | 0.78 (≈ 1.01 µM) | 3.13 (≈ 4.05 µM) | 0.4 (≈ 0.518 µM) | > 50 | 0.1 (≈ 0.13 µM) | 3.13 (≈ 4.05 µM) | 
CC[C@H]1OC(=O)[C@H](C)C(=O)[C@H](C)[C@@H](O[C@@H]2O[C@H](C)C[C@H](N(C)C)[C@H]2O)[C@](C)(OC)C[C@@H](C)C(=O)[C@H](C)[C@@H]2[C@@H]1OC(=O)N2CCCCc1cnc2ccccc2c1 | ≤ 0.05 | ≤ 0.05 | 12.5 (≈ 16 µM) | 0.4 (≈ 0.512 µM) | ≤ 0.05 | ≤ 0.05 | 0.2 (≈ 0.256 µM) | 0.4 (≈ 0.512 µM) | 0.4 (≈ 0.512 µM) | 0.2 (≈ 0.256 µM) | 0.1 (≈ 0.128 µM) | > 50 | 0.1 (≈ 0.128 µM) | 6.25 (≈ 7.99 µM) | 1.56 (≈ 1.99 µM)
CC[C@H]1OC(=O)[C@H](C)C(=O)[C@H](C)[C@@H](O[C@@H]2O[C@H](C)C[C@H](N(C)C)[C@H]2O)[C@](C)(OC)C[C@@H](C)C(=O)[C@H](C)[C@@H]2[C@@H]1OC(=O)N2CCCCc1ccc(-c2cncnc2)s1 | ≤ 0.05 | ≤ 0.05 | > 50 | 0.2 (≈ 0.245 µM) | ≤ 0.05 | ≤ 0.05 | 0.2 (≈ 0.245 µM) | 0.2 (≈ 0.245 µM) | > 50 | 0.4 (≈ 0.491 µM) |  | > 50 | ≤ 0.05 | 12.5 (≈ 15.3 µM) | 3.13 (≈ 3.84 µM)
CC[C@H]1OC(=O)[C@H](C)C(=O)[C@H](C)[C@@H](O[C@@H]2O[C@H](C)C[C@H](N(C)C)[C@H]2O)[C@](C)(OC)C[C@@H](C)C(=O)[C@H](C)[C@@H]2[C@@H]1OC(=O)N2CCCCc1ncc(-c2ccccc2)s1 | ≤ 0.05 | ≤ 0.05 | 6.25 (≈ 7.68 µM) | 0.4 (≈ 0.491 µM) | 0.2 (≈ 0.246 µM) | ≤ 0.05 | 0.78 (≈ 0.958 µM) | 0.78 (≈ 0.958 µM) | 25 (≈ 30.7 µM) | 1.56 (≈ 1.92 µM) | 0.1 (≈ 0.123 µM) | > 50 | 0.4 (≈ 0.491 µM) | 12.5 (≈ 15.4 µM) | 3.13 (≈ 3.84 µM)
CC[C@H]1OC(=O)[C@H](C)C(=O)[C@H](C)[C@@H](O[C@@H]2O[C@H](C)C[C@H](N(C)C)[C@H]2O)[C@](C)(OC)C[C@@H](C)C(=O)[C@H](C)[C@@H]2[C@@H]1OC(=O)N2CCCCc1ccc2ccccc2n1 | ≤ 0.05 | ≤ 0.05 | 3.13 (≈ 4 µM) | 0.2 (≈ 0.256 µM) | ≤ 0.05 | ≤ 0.05 | 0.2 (≈ 0.256 µM) | 0.4 (≈ 0.512 µM) | 25 (≈ 32 µM) | 0.2 (≈ 0.256 µM) |  | > 50 | ≤ 0.05 | 3.13 (≈ 4 µM) | 
CC[C@H]1OC(=O)[C@H](C)C(=O)[C@H](C)[C@@H](O[C@@H]2O[C@H](C)C[C@H](N(C)C)[C@H]2O)[C@](C)(OC)C[C@@H](C)C(=O)[C@H](C)[C@@H]2[C@@H]1OC(=O)N2CCCCc1ncc(-c2cccc(N)c2)s1 | ≤ 0.05 | ≤ 0.05 | 3.13 (≈ 3.78 µM) | 0.2 (≈ 0.241 µM) | ≤ 0.05 | ≤ 0.05 | 0.4 (≈ 0.482 µM) | 0.4 (≈ 0.482 µM) | 50 (≈ 60.3 µM) | 0.78 (≈ 0.941 µM) |  | > 50 | 0.2 (≈ 0.241 µM) | 6.25 (≈ 7.54 µM) | 1.56 (≈ 1.88 µM)
CC[C@H]1OC(=O)[C@H](C)C(=O)[C@H](C)[C@@H](O[C@@H]2O[C@H](C)C[C@H](N(C)C)[C@H]2O)[C@](C)(OC)C[C@@H](C)C(=O)[C@H](C)[C@@H]2[C@@H]1OC(=O)N2CCCCn1ccc2c(N)cccc21 | 0.1 (≈ 0.127 µM) | ≤ 0.05 | 6.25 (≈ 7.96 µM) | 0.78 (≈ 0.994 µM) | ≤ 0.05 | ≤ 0.05 | 0.4 (≈ 0.51 µM) | 0.2 (≈ 0.255 µM) | 25 (≈ 31.8 µM) | 0.78 (≈ 0.994 µM) |  | > 50 | ≤ 0.05 | 3.13 (≈ 3.99 µM) | 1.56 (≈ 1.99 µM)
CC[C@H]1OC(=O)[C@H](C)C(=O)[C@H](C)[C@@H](O[C@@H]2O[C@H](C)C[C@H](N(C)C)[C@H]2O)[C@](C)(OC)C[C@@H](C)C(=O)[C@H](C)[C@@H]2[C@@H]1OC(=O)N2CCCCn1cnc(-c2ccc(Cl)nc2)c1 | ≤ 0.05 | ≤ 0.05 | 0.4 (≈ 0.481 µM) | 0.2 (≈ 0.24 µM) | ≤ 0.05 | ≤ 0.05 | 0.1 (≈ 0.12 µM) | 0.2 (≈ 0.24 µM) | 0.4 (≈ 0.481 µM) | 0.78 (≈ 0.937 µM) | 0.1 (≈ 0.12 µM) | > 50 | ≤ 0.05 | 6.25 (≈ 7.51 µM) | 1.56 (≈ 1.87 µM)
CC[C@H]1OC(=O)[C@H](C)C(=O)[C@H](C)[C@@H](O[C@@H]2O[C@H](C)C[C@H](N(C)C)[C@H]2O)[C@](C)(OC)C[C@@H](C)C(=O)[C@H](C)[C@@H]2[C@@H]1OC(=O)N2CCCCc1ccnc2ccccc12 | ≤ 0.05 | ≤ 0.05 | > 50 | 0.1 (≈ 0.128 µM) | ≤ 0.05 | ≤ 0.05 | 0.1 (≈ 0.128 µM) | 0.1 (≈ 0.128 µM) | 6.25 (≈ 7.99 µM) | 0.1 (≈ 0.128 µM) |  | > 50 | ≤ 0.05 | 1.56 (≈ 1.99 µM) | 
CC[C@H]1OC(=O)[C@H](C)C(=O)[C@H](C)[C@@H](O[C@@H]2O[C@H](C)C[C@H](N(C)C)[C@H]2O)[C@](C)(OC)C[C@@H](C)C(=O)[C@H](C)[C@@H]2[C@@H]1OC(=O)N2CCCCn1cnc(-c2ccc(F)nc2)c1 | ≤ 0.05 | 0.2 (≈ 0.245 µM) | 25 (≈ 30.6 µM) | 0.78 (≈ 0.956 µM) | ≤ 0.05 | ≤ 0.05 | 0.2 (≈ 0.245 µM) | 0.2 (≈ 0.245 µM) | 12.5 (≈ 15.3 µM) | 0.78 (≈ 0.956 µM) | 0.78 (≈ 0.956 µM) | > 50 | ≤ 0.05 | 3.13 (≈ 3.84 µM) | 0.78 (≈ 0.956 µM)
CC[C@H]1OC(=O)[C@H](C)C(=O)[C@H](C)[C@@H](O[C@@H]2O[C@H](C)C[C@H](N(C)C)[C@H]2O)[C@](C)(OC)C[C@@H](C)C(=O)[C@H](C)[C@@H]2[C@@H]1OC(=O)N2CCCCn1cnc(-c2ccccc2)c1 | ≤ 0.05 | ≤ 0.05 | > 50 | 0.2 (≈ 0.251 µM) | ≤ 0.05 | ≤ 0.05 | 0.1 (≈ 0.125 µM) | 0.2 (≈ 0.251 µM) | 0.78 (≈ 0.979 µM) | 0.2 (≈ 0.251 µM) |  | > 50 | 0.1 (≈ 0.125 µM) | 3.13 (≈ 3.93 µM) | 
CC[C@H]1OC(=O)[C@H](C)C(=O)[C@H](C)[C@@H](O[C@@H]2O[C@H](C)C[C@H](N(C)C)[C@H]2O)[C@](C)(OC)C[C@@H](C)C(=O)[C@H](C)[C@@H]2[C@@H]1OC(=O)N2CCCCn1ccc2ccccc21 | ≤ 0.05 | ≤ 0.05 | > 50 | 0.4 (≈ 0.519 µM) | ≤ 0.05 | ≤ 0.05 | 0.2 (≈ 0.26 µM) | 0.4 (≈ 0.519 µM) | 6.25 (≈ 8.12 µM) | 0.2 (≈ 0.26 µM) |  | > 50 | 0.1 (≈ 0.13 µM) | 6.25 (≈ 8.12 µM) | 
CC[C@H]1OC(=O)[C@H](C)C(=O)[C@H](C)[C@@H](O[C@@H]2O[C@H](C)C[C@H](N(C)C)[C@H]2O)[C@](C)(OC)C[C@@H](C)C(=O)[C@H](C)[C@@H]2[C@@H]1OC(=O)N2CCCCn1ccc2ncccc21 | ≤ 0.05 | ≤ 0.05 | 6.25 (≈ 8.11 µM) | 0.4 (≈ 0.519 µM) | ≤ 0.05 | ≤ 0.05 | 0.4 (≈ 0.519 µM) | 0.2 (≈ 0.259 µM) | 0.2 (≈ 0.259 µM) | 0.2 (≈ 0.259 µM) |  | > 50 | 0.1 (≈ 0.13 µM) | 1.56 (≈ 2.02 µM) | 0.78 (≈ 1.01 µM)
CC[C@H]1OC(=O)[C@H](C)C(=O)[C@H](C)[C@@H](O[C@@H]2O[C@H](C)C[C@H](N(C)C)[C@H]2O)[C@](C)(OC)C[C@@H](C)C(=O)[C@H](C)[C@@H]2[C@@H]1OC(=O)N2CCCC(C)(C)n1cnc2ncccc21 | ≤ 0.05 | ≤ 0.05 | 1.56 (≈ 1.95 µM) | 0.1 (≈ 0.125 µM) | ≤ 0.05 | ≤ 0.05 | 0.1 (≈ 0.125 µM) | 0.2 (≈ 0.25 µM) | 6.25 (≈ 7.81 µM) | 1.56 (≈ 1.95 µM) | 0.2 (≈ 0.25 µM) | > 50 | ≤ 0.05 | 6.25 (≈ 7.81 µM) | 1.56 (≈ 1.95 µM)
CC[C@H]1OC(=O)[C@H](C)C(=O)[C@H](C)[C@@H](O[C@@H]2O[C@H](C)C[C@H](N(C)C)[C@H]2O)[C@](C)(OC)C[C@@H](C)C(=O)[C@H](C)[C@@H]2[C@@H]1OC(=O)N2CCCCn1cnc2cccnc21 | ≤ 0.05 | ≤ 0.05 | 50 (≈ 64.8 µM) | 0.4 (≈ 0.518 µM) | ≤ 0.05 | ≤ 0.05 | 0.2 (≈ 0.259 µM) | 0.2 (≈ 0.259 µM) | 0.78 (≈ 1.01 µM) | 0.78 (≈ 1.01 µM) |  | > 50 | ≤ 0.05 | 3.13 (≈ 4.05 µM) | 
CC[C@H]1OC(=O)[C@H](C)C(=O)[C@H](C)[C@@H](O[C@@H]2O[C@H](C)C[C@H](N(C)C)[C@H]2O)[C@](C)(OC)C[C@@H](C)C(=O)[C@H](C)[C@H]2N(CCCCn3cnc(-c4cccnc4)c3)C(=O)O[C@]12C [TELITHROMYCIN] |  |  |  |  |  |  |  |  |  | 0.4 (≈ 0.493 µM) |  |  |  |  | 
